According to ChEMBL document CHEMBL4406900, “Synthesis and antidepressant-like activity of novel alkoxy-piperidine derivatives targeting SSRI/5-HT1A/5-HT7” (Bioorg Med Chem Lett, 2019):

Key:
[1] = target: T1, 5-hydroxytryptamine receptor 7 (Homo sapiens, UniProt P34969); test: Displacement of [3H]-LSD from 5HT7 receptor (unknown origin) expressed in CHO cell membranes at 1 uM incubated for 120 mins by scintillation counting method relative to control
How it was run: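 Single-concentration radioligand displacement on receptor-expressing cell membrane homogenates: [3H]-8-OH-DPAT with HEK-293 membranes for 5-HT1A, [3H]-LSD with CHO membranes for 5-HT7. Values are given as inhibition ratio (%).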

[2] = target: T2, 5-hydroxytryptamine receptor 1A (Homo sapiens) (UniProt P08908); test: Displacement of [3H]-8-OH-DPAT from 5HT1A receptor (unknown origin) expressed in HEK293 cells membranes at 1 uM incubated for 60 mins by scintillation counting method relative to control; assay type: cell membranes
T2 sequence (whole entry): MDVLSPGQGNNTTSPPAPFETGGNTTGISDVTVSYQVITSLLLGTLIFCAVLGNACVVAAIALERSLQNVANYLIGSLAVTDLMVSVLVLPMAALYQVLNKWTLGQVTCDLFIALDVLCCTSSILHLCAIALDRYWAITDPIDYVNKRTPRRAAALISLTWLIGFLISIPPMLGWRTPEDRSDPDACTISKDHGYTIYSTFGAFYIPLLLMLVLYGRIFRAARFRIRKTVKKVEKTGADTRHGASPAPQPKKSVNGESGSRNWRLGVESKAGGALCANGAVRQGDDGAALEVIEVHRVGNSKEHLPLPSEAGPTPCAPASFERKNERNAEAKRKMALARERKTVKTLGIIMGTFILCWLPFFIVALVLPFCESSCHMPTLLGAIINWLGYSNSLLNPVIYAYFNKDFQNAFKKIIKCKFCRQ

[3] = target: Sodium-dependent serotonin transporter (Rattus norvegicus) (UniProt P31652); test: Inhibition of rat synaptosomes 5HT transporter assessed as reduction in [3H]serotonin reuptake at 1 uM incubated for 15 mins by scintillation counting method relative to control; assay type: subcellular
Sequence of Sodium-dependent serotonin transporter (Rattus norvegicus) (P31652 whole entry): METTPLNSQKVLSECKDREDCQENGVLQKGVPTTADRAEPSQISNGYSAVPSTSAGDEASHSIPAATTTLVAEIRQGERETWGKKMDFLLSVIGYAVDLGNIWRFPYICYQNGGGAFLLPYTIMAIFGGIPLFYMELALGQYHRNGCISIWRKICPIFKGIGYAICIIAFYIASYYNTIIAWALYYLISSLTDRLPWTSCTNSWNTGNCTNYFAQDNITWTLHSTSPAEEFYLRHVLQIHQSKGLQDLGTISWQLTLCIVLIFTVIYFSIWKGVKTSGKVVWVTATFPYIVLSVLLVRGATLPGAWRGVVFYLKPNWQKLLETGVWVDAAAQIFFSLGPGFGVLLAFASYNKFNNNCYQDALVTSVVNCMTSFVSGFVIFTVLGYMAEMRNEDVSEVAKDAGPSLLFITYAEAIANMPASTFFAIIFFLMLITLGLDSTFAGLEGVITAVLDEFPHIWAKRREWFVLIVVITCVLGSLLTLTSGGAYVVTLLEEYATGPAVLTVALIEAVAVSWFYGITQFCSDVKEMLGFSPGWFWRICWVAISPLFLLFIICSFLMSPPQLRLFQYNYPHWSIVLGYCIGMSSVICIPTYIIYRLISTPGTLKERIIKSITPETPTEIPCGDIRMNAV
How it was run: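 Rat brain synaptosomes; inhibition of [3H]-5-HT incorporation through the serotonin uptake transporter at a single concentration, expressed as inhibition ratio (%).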

[4] = Clearance in human liver microsomes at 1 uM in presence of NADPH generating system measured for 10 to 90 mins by LC-MS/MS analysis; assay type: ADME, Microsome; conditions: read-out: CLH
How it was run: (§1)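 Metabolic stability in rat or human liver microsomes, reported as t1/2 (min) and intrinsic clearance CL (µL/min/mg).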

Mus musculus [5] = test: Antidepressant activity in mouse assessed as decrease in immobility time at 10 mg/kg, po administrated for daily for 7 days measured 1 hr post last dose by tail suspension test relative to control; assay type: functional; parameters: scale not given: the % may be the effect or the level left
How it was run: (§2)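 Tail suspension test in male mice after 7 days of repeated PO dosing at 10, 20 or 40 mg/kg/day. Immobility time was recorded with n = 10 per group, given as mean ± SEM and tested against vehicle (*P < 0.05, **P < 0.01).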

Mus musculus [6] = test: Antidepressant activity in mouse assessed as decrease in immobility time at […], po administrated for daily for 7 days measured 1 hr post last dose by tail suspension test relative to control; assay type: functional; parameters: scale not given: the % may be the effect or the level left
[7] = target: T1, 5-hydroxytryptamine receptor 7; test: Displacement of [3H]-LSD from 5HT7 receptor (unknown origin) expressed in CHO cell membranes incubated for 120 mins by scintillation counting method
How it was run: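 For 5-HT7, [3H]-LSD displacement binding was run on CHO cell membrane homogenates. Ki came from 8 concentrations, each tested in duplicate.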

[8] = Half life in human liver microsomes at 1 uM in presence of NADPH generating system measured for 10 to 90 mins by LC-MS/MS analysis; assay type: ADME, Microsome; how it was run: as §1
Mus musculus [9] = test: Antidepressant activity in mouse assessed as decrease in immobility time at 20 mg/kg, po administrated for daily for 7 days measured 1 hr post last dose by forced swim test relative to control; assay type: functional; parameters: scale not given: the % may be the effect or the level left
How it was run: (§3)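 Male mice, repeated oral dosing at 10, 20 or 40 mg/kg/day for 7 days. Immobility time was scored in the forced swim test. n = 10 per group, mean ± SEM, compared with a vehicle group (*P < 0.05, **P < 0.01).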

[10] = target: T3, 5-hydroxytryptamine receptor 1A (Homo sapiens, UniProt P08908); test: Displacement of [3H]-8-OH-DPAT from 5HT1A receptor (unknown origin) expressed in HEK293 cells membranes incubated for 60 mins by scintillation counting method; assay type: cell membranes
T3 sequence (P08908 whole entry): T2 sequence (whole entry)

Mus musculus [11] = test: Antidepressant activity in mouse assessed as decrease in immobility time at 40 mg/kg, po administrated for daily for 7 days measured 1 hr post last dose by forced swim test relative to control; assay type: functional; parameters: scale not given: the % may be the effect or the level left; how it was run: as §3
[12] = Clearance in rat liver microsomes at 1 uM in presence of NADPH generating system measured for 10 to 90 mins by LC-MS/MS analysis; assay type: ADME, Microsome; conditions: read-out: CLH; how it was run: as §1
[13] = target: Sodium-dependent serotonin transporter (Rattus norvegicus, UniProt P31652); test: Inhibition of rat synaptosomes 5HT transporter assessed as reduction in [3H]serotonin reuptake incubated for 15 mins by scintillation counting method; assay type: subcellular
Sequence of Sodium-dependent serotonin transporter (P31652 whole entry): as above
How it was run: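 Serotonin uptake transporter assay: inhibition of [3H]-5-HT incorporation into rat brain synaptosomes. IC50 was derived from 8 concentrations, each in duplicate.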

Mus musculus [14] = test: Antidepressant activity in mouse assessed as decrease in immobility time at 20 mg/kg, po administrated for daily for 7 days measured 1 hr post last dose by tail suspension test relative to control; assay type: functional; parameters: scale not given: the % may be the effect or the level left; how it was run: as §2
Mus musculus [15] = test: Antidepressant activity in mouse assessed as decrease in immobility time at 10 mg/kg, po administrated for daily for 7 days measured 1 hr post last dose by forced swim test relative to control; assay type: functional; parameters: scale not given: the % may be the effect or the level left; how it was run: as §3
[16] = Half life in rat liver microsomes at 1 uM in presence of NADPH generating system measured for 10 to 90 mins by LC-MS/MS analysis; assay type: ADME, Microsome; how it was run: as §1

T1 sequence (P34969 whole entry): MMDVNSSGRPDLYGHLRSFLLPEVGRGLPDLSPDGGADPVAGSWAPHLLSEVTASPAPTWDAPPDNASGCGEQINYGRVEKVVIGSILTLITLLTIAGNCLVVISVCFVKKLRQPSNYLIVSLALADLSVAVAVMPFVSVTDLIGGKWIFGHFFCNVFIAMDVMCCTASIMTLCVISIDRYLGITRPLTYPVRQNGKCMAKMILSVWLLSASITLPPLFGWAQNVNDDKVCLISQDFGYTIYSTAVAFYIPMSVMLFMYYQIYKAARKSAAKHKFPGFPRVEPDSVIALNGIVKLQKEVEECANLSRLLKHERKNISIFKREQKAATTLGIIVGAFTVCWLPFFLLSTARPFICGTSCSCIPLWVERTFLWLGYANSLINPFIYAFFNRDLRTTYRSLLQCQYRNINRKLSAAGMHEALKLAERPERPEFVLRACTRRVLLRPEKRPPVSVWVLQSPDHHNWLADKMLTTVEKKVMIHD

SMILES | inhibition [1] | inhibition [2] | inhibition [3] | also measured
Fc1ccc(OCCN2CCC(CCc3c[nH]c4ccc(F)cc34)CC2)c(-c2ccccc2)c1 | 94.3% | 54.3% | 99.8% | –
N#Cc1ccc(-c2cc(F)ccc2OCCN2CCC(c3c[nH]c4ccc(F)cc34)CC2)cc1 | 95.8% | 97.5% | 63% | –
COc1ccc2c(c1)[C@]13CCCC[C@@H]1[C@H](C2)N(C)CC3 [DEXTROMETHORPHAN] | – | – | – | microsomal CLint at 1 µM [4]: 31 µL/min/mg
Cc1ccc(-c2cc(F)ccc2OCCN2CCC(c3c[nH]c4ccc(F)cc34)CC2)cc1 | 86.2% | 94.5% | 38.9% | –
Fc1ccc(OCCN2CCC(c3c[nH]c4ccc(F)cc34)CC2)c(-c2ccccc2F)c1 | 88.7% | 97.8% | 97.1% | –
Fc1cccc(-c2cc(F)ccc2OCCN2CCC(c3c[nH]c4ccc(F)cc34)CC2)c1 | 91% | 95.9% | 94.3% | Activity (Mus musculus [5]): 8%; Activity (Mus musculus [6]): 17%; Ki [7]: 0.035 µM; half-life at 1 µM [8]: 61.4 min; Activity (Mus musculus [9]): 6%; Ki [10]: 0.017 µM; Activity (Mus musculus [11]): 27%; microsomal CLint at 1 µM [12]: 60.4 µL/min/mg; IC50 [13]: 0.085 µM; Activity (Mus musculus [14]): 2%; Activity (Mus musculus [15]): 20%; half-life at 1 µM [16]: 22.9 min; microsomal CLint at 1 µM [4]: 22.6 µL/min/mg
Fc1ccc(OCCN2CCC(Cc3c[nH]c4ccc(F)cc34)CC2)c(-c2ccccc2)c1 | 97.2% | 72.3% | 101% | –
Fc1ccc(OCCCN2CCC(Cc3c[nH]c4ccc(F)cc34)CC2)c(-c2ccccc2)c1 | 86.4% | 81.9% | 102% | –
Fc1ccc(OCCN2CCC(c3c[nH]c4ccc(F)cc34)CC2)c(-c2ccc(Cl)cc2)c1 | 80.3% | 95% | 27.3% | –
Fc1ccc(OCCCN2CCC(c3c[nH]c4ccc(F)cc34)CC2)c(-c2ccccc2)c1 | 76.1% | 97.7% | 87% | –
Fc1ccc2[nH]cc(C3CCN(CCOc4ccc(F)c(-c5ccccc5)c4)CC3)c2c1 | 54.2% | 96.9% | 66.6% | –
Fc1ccc(OCCN2CCC(c3c[nH]c4ccc(F)cc34)CC2)c(-c2ccccc2)c1 | 90.4% | 94.2% | 96.3% | Activity (Mus musculus [5]): 10%; Activity (Mus musculus [6]): 24%; Ki [7]: 0.025 µM; half-life at 1 µM [8]: 61.5 min; Activity (Mus musculus [9]): 8%; Ki [10]: 0.012 µM; Activity (Mus musculus [11]): 22%; microsomal CLint at 1 µM [12]: 40.2 µL/min/mg; IC50 [13]: 0.177 µM; Activity (Mus musculus [14]): 22%; Activity (Mus musculus [15]): 17%; half-life at 1 µM [16]: 34.5 min; microsomal CLint at 1 µM [4]: 22.5 µL/min/mg
Fc1ccc(-c2cc(F)ccc2OCCN2CCC(c3c[nH]c4ccc(F)cc34)CC2)cc1 | 86.5% | 97.4% | 90.6% | –
COc1ccc(-c2cc(F)ccc2OCCN2CCC(c3c[nH]c4ccc(F)cc34)CC2)cc1 | 95.9% | 98.7% | 12.3% | –
Cc1ccc(Sc2ccccc2N2CCNCC2)c(C)c1 [VORTIOXETINE] | 92.5% | – | 101% | Activity (Mus musculus [6]): 48%; Activity (Mus musculus [11]): 52%; microsomal CLint at 1 µM [4]: 6.5 µL/min/mg
